Reference: ChEMBL document CHEMBL1137629, “Antiproliferative effect of dihydroxyacetone on Trypanosoma brucei bloodstream forms: cell cycle progression, subcellular alterations, and cell death” (Antimicrob Agents Chemother, 2007)
Active and inactive are the calls of the source. No cut-off for these calls is given here.

Experiments:
[1] = test system: Trypanosoma brucei; experiment: Induction of apoptosis-like programmed cell death in Trypanosoma brucei bloodstream form assessed as phosphatidylserine exposure in outer leaflet of plasma membrane at 1 mM after 24 hrs by V-Fluos staining staining; assay type: functional
Method in brief: (§1)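 After 24 h DHA exposure of axenic bloodstream-form T. brucei MITat 1.2 (EATRO 427; 37°C, 5% CO₂), cells were washed in HEPES buffer (10 mM, pH 7.4, 140 mM NaCl, 5 mM CaCl₂). They were then stained with annexin V-Fluos for 15 min at 4°C and analysed by flow cytometry.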

[2] = test system: Trypanosoma brucei; experiment: Effect on morphological changes in Trypanosoma brucei bloodstream form assessed as increase in cell size after 24 hrs using DAPI staining by phase-contrast microscopy; assay type: functional, organism-based
[3] = test system: Trypanosoma brucei; experiment: Effect on morphological changes in Trypanosoma brucei bloodstream form assessed as presence of more than one flagellum at 3 mM after 24 hrs by transmission electron microscopy; assay type: functional, organism-based
Method in brief: (§2)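 Parasites exposed 24 h to 3 mM DHA. 10⁸ cells fixed 1 h at 4°C in 2% glutaraldehyde in 0.2 M sodium cacodylate with 0.12 M sucrose, held overnight in buffer, postfixed in 1.5% osmium tetroxide and stained with 0.5% uranyl acetate. Dehydrated in ethanol, cleared in propylene oxide, embedded in Agar 100. Sections stained with 5% uranyl acetate and 0.4% lead citrate for TEM. Rapamycin (5 μM) served as the autophagy positive control.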

[4] = test system: Trypanosoma brucei; experiment: Effect on morphological changes in Trypanosoma brucei bloodstream form assessed as presence of one or two nucleus at 3 mM after 24 hrs by transmission electron microscopy; assay type: functional, organism-based; method in brief: as §2
[5] = test system: Trypanosoma brucei; experiment: Effect on cell cycle of Trypanosoma brucei bloodstream form assessed as DNA content at 1 mM after 24 hrs using propidium iodide staining by FACS analysis; assay type: functional
Method in brief: (§3)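 T. brucei bloodstream forms (MITat 1.2, strain EATRO 427), axenic culture at 37°C, 5% CO₂. Treated 24 h. At least 5 × 10⁵ cells washed in PBS, lysed hypotonically 30 min at room temperature in 10 mM phosphate buffer pH 7.4 with 6 μM digitonin. Nuclei stained with propidium iodide (10 μg/ml final) and analysed by flow cytometry for G₁/S/G₂ distribution and degraded DNA.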

[6] = test system: Trypanosoma brucei; experiment: Effect on cell cycle of Trypanosoma brucei bloodstream form assessed as DNA content at 3 mM after 24 hrs using propidium iodide staining by FACS analysis; assay type: functional; method in brief: as §3
[7] = test system: Trypanosoma brucei; experiment: Trypanocidal activity against Trypanosoma brucei bloodstream form assessed as decrease in cell density after 24 hrs by spectrophotometry; assay type: functional, organism-based
Method in brief: (§4)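 Proliferation measured in complete medium (33 mM glucose, 15% serum) with a range of DHA concentrations. Cell density followed over 24 h. Triplicate, SD.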

[8] = test system: Trypanosoma brucei; experiment: Induction of apoptosis-like programmed cell death in Trypanosoma brucei bloodstream form assessed as phosphatidylserine exposure in outer leaflet of plasma membrane at 4 mM after 24 hrs by V-Fluos staining staining; assay type: functional; method in brief: as §1
[9] = test system: Trypanosoma brucei; experiment: Induction of necrosis in Trypanosoma brucei bloodstream form assessed as death of total cell population at > 4 mM up to 24 hrs using propidium iodide staining by FACS analysis
[10] = test system: Trypanosoma brucei; experiment: Trypanocidal activity against Trypanosoma brucei bloodstream form assessed as decrease in cell viability at 1 mM up to 40 mins by spectrophotometry; assay type: functional, organism-based
Method in brief: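 Viability as a carbon source. Bloodstream forms incubated in basic medium lacking glucose and serum: unsupplemented, with 1 mM glucose, or with 1 mM DHA. Cell density and motility followed over time. Triplicate, SD.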

[11] = test system: Trypanosoma brucei; experiment: Effect on morphological changes in Trypanosoma brucei bloodstream form assessed as presence of myelin-like structures at 3 mM after 24 hrs by transmission electron microscopy; assay type: functional, organism-based; method in brief: as §2
[12] = test system: Trypanosoma brucei; experiment: Effect on morphological changes in Trypanosoma brucei bloodstream form assessed as presence of more than one flagellum at 5 mM after 20 hrs by scanning electron microscopy; assay type: functional, organism-based
Method in brief: (§5)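 Cells grown 20 h with 5 mM DHA. Fixed and stained as for TEM (glutaraldehyde, osmium tetroxide, uranyl acetate), then dehydrated through 50, 75, 95 and 100% ethanol. Critical-point dried and gold-palladium sputter-coated for scanning electron microscopy.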

[13] = test system: Trypanosoma brucei; experiment: Induction of apoptosis-like programmed cell death in Trypanosoma brucei bloodstream form assessed as phosphatidylserine exposure in outer leaflet of plasma membrane at 5 uM after 24 hrs by V-Fluos staining staining; assay type: functional
[14] = test system: Trypanosoma brucei; experiment: Effect on cell cycle of Trypanosoma brucei bloodstream form assessed as increase in cells with two nuclei and two kinetoplasts at 1 to 3 mM using DAPI staining by phase-contrast microscopy; assay type: functional, organism-based
Method in brief: (§6)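 Bloodstream forms (MITat 1.2, EATRO 427) grown 24 h with or without DHA. Aliquots washed twice in PBS, resuspended, placed on slides and fixed with methanol. Stained 5 min with DAPI (0.1 μg/ml final), then washed. Phase-contrast and fluorescence images scored for nucleus/kinetoplast numbers (1N1K, 1N2K, 2N2K, 2N1K, abnormal). n = 4, Student's t test, SD.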

[15] = test system: Trypanosoma brucei; experiment: Trypanocidal activity against Trypanosoma brucei bloodstream form assessed as phosphatase activity; assay type: functional, organism-based
Method in brief: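 Parasites in exponential growth diluted to 2 × 10⁵ cells/ml and cultured 24 h with 1–4 mM DHA. Lysis buffer with p-nitrophenyl phosphate (in 1 M sodium acetate pH 5.5, 1% Triton X-100) added. Read at 405 nm after 6 h at 37°C. IC₅₀ derived from phosphatase activity (Bodley method).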

[16] = test system: Trypanosoma brucei; experiment: Effect on morphological changes in Trypanosoma brucei bloodstream form assessed as presence of atypical combination of number of nucleus after 24 hrs using DAPI staining by phase-contrast microscopy; assay type: functional, organism-based; method in brief: as §6
[17] = test system: Trypanosoma brucei; experiment: Effect on morphological changes in Trypanosoma brucei bloodstream form assessed as presence of kinetoplast after 24 hrs using DAPI staining by phase-contrast microscopy; assay type: functional, organism-based; method in brief: as §6
[18] = test system: Trypanosoma brucei; experiment: Trypanocidal activity against Trypanosoma brucei bloodstream form at 4 mM up to 24 hrs by spectrophotometry; assay type: functional; method in brief: as §4
[19] = test system: Trypanosoma brucei; experiment: Effect on cell cycle of Trypanosoma brucei bloodstream form assessed as induction of necrosis at 3 mM after 24 hrs using propidium iodide staining by FACS analysis; assay type: functional
Method in brief: (§7)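 Bloodstream forms exposed 24 h at 37°C, 5% CO₂. Cells at 2 × 10⁶/ml incubated 10 min with propidium iodide (5 μg/ml), and uptake read by flow cytometry as a measure of membrane integrity. Digitonin (6 μM) served as the necrosis positive control.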

[20] = test system: Trypanosoma brucei; experiment: Induction of apoptosis-like programmed cell death in Trypanosoma brucei bloodstream form assessed as phosphatidylserine exposure in outer leaflet of plasma membrane at 2 mM after 24 hrs by V-Fluos staining staining; assay type: functional; method in brief: as §1
[21] = test system: Trypanosoma brucei; experiment: Effect on cell cycle of Trypanosoma brucei bloodstream form assessed as DNA content at 5 uM after 24 hrs using propidium iodide staining by FACS analysis; assay type: functional; method in brief: as §3
[22] = test system: Trypanosoma brucei; experiment: Effect on cell cycle of Trypanosoma brucei bloodstream form assessed as induction of necrosis at 4 mM after 24 hrs using propidium iodide staining by FACS analysis; assay type: functional; method in brief: as §7
[23] = test system: Trypanosoma brucei; experiment: Effect on morphological changes in Trypanosoma brucei bloodstream form assessed as appearance of multiple folds in mitochondrion membrane at 3 mM after 24 hrs by transmission electron microscopy; assay type: functional, organism-based; method in brief: as §2
[24] = test system: Trypanosoma brucei; experiment: Effect on morphological changes in Trypanosoma brucei bloodstream form assessed as increase in autophagic vaculoe structures at 3 mM after 24 hrs by transmission electron microscopy; assay type: functional, organism-based; method in brief: as §2
[25] = test system: Trypanosoma brucei; experiment: Effect on morphological changes in Trypanosoma brucei bloodstream form assessed as presence of kinetoplast at 5 mM after 20 hrs by scanning electron microscopy; assay type: functional, organism-based; method in brief: as §5

For `O=C(CO)CO` [DIHYDROXYACETONE], the Activity [1] was 6.3%, the Activity [2] was “Dose-dependent effect” and the Activity [3] was “Active”. For the same compound, the Activity [4] was “Active”, the Activity [5] was 4.5% and the Activity [6] was 8%. For the same compound, the Activity [7] was “Dose-dependent effect”, the Activity [8] was 20% and the Activity [9] was “Active”. For the same compound, the Activity [10] was “inactive”, the Activity [11] was “Active” and the Activity [12] was “Active”. For the same compound, the Activity [13] was 35.8%, the Activity [14] was “Active” and the IC50 [15] was 1.03 mM. For the same compound, the Activity [16] was “Dose-dependent effect”, the Activity [17] was “Dose-dependent effect” and the Activity [18] was 100%. For the same compound, the Activity [19] was 9.9%, the Activity [20] was 10.1% and the Activity [21] was 47%. For the same compound, the Activity [22] was 12.9%, the Activity [23] was “Active” and the Activity [24] was “Active”. For the same compound, the Activity [25] was “inactive”.
